Test [1] deals with T1, Glycogen synthase kinase-3 beta (Homo sapiens, UniProt P49841). The test is described as follows: Inhibition of GSK3-beta at 10 uM by Z'-LYTE kinase assay. The procedure, abridged: (§1)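 Z'-LYTE fluorescence-ratio (FRET) kinase assay with GSK-3β and its peptide substrate. Relative inhibition was plotted against increasing compound concentrations and IC50 taken from the inhibition curves. […] is percent inhibition at a single 10 µM compound concentration.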
Target sequence in this assay (P49841 whole entry, looked up): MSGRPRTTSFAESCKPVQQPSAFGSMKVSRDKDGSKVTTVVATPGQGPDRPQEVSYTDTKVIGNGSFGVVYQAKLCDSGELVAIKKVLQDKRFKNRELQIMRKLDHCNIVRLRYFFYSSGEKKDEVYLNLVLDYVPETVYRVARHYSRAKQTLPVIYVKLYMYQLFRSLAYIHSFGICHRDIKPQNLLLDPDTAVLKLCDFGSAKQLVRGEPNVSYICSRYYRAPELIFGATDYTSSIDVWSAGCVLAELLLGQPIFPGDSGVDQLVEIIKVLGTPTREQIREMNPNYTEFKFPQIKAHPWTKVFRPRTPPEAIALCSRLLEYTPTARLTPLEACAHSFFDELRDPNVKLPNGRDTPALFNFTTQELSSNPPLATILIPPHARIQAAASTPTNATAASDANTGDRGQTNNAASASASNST

Test [2] concerns the target T1, Glycogen synthase kinase-3 beta. The test is described as follows: Inhibition of GSK3-beta by Z'-LYTE kinase assay. In outline: as §1
Target sequence in this assay (P49841 whole entry): as the sequence (P49841 whole entry, looked up) above
Test [3] can be described thus: Inhibition of PKA. The procedure, abridged: (§2)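 Counter-screen kinases (PKA, CSNK2, PKC, CDK1) were run under near-identical reaction conditions per the manufacturer's instructions, each with its own suitable substrate. Values are percent inhibition at a single 100 µM compound concentration, or IC50 in µM.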
The target in test [4] is T2, Protein kinase C alpha type (Homo sapiens, UniProt P17252). As to the kind of experiment: Inhibition of PKCalpha. In outline: as §2
A short description of test [5]: Inhibition of PKA at 100 uM.
For test [6], the target named is Cyclin-dependent kinase 1 (Homo sapiens) (UniProt P06493). As to the kind of experiment: Inhibition of CDK1 at 100 uM.
Test [7] can be described thus: Inhibition of CSNK2 at 100 uM.
Test [8] concerns the target T2, Protein kinase C alpha type. The test is described as follows: Inhibition of PKCalpha at 100 uM.
Test [9] concerns the target T1, Glycogen synthase kinase-3 beta. As to the kind of experiment: Inhibition of GSK3-beta by ATP competitive inhibition based assay. The procedure, abridged:
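GSK-3β enzyme velocity was measured with substrate across various ATP levels at increasing inhibitor concentrations. Mode of inhibition was read from Lineweaver–Burk double-reciprocal plots.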
Target sequence in this assay (P49841 whole entry, looked up): as the sequence (P49841 whole entry, looked up) above

The target is the same in test [10]. As to the kind of experiment: Inhibition of GSK3-beta in myoblasts assessed as beta-casein accumulation at 2 uM after 3 hrs by immunoblot. As to conditions: in the assay text read “beta-catenin” for “beta-casein”. In outline:
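C2C12 myoblasts plated at 5 × 10⁵ were exposed to compound at 2 µM for 3 h. Cells were lysed for total protein, run on SDS–PAGE and immunoblotted with anti-β-catenin antibody.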
Target sequence in this assay (P49841 whole entry, looked up): as above

pIC50: −log10 of the molar value. The source made the active and inactive calls. The rule behind the calls is not given here.

Cyclin-dependent kinase 1 (Homo sapiens), sequence (P06493 whole entry, looked up): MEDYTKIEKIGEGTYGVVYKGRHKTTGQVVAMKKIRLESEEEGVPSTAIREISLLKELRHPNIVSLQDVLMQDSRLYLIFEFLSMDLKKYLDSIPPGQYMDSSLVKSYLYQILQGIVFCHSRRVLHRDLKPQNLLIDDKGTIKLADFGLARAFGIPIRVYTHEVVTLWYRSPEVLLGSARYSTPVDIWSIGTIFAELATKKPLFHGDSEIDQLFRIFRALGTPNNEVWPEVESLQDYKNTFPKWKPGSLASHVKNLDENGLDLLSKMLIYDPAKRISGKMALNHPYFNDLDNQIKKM

With `CCOC(=O)Cn1sc(=O)n(CC(=O)N2CCCCC2)c1=O`, the inhibition (as a rule, the share of the control response that was lost under treatment) in test [1] was 65%; in test [5] it was 75%; in [6], 15%; in [7] it was 21%; in test [8], 93%. For the same compound, the pIC50 (commonly the negative decadic logarithm of the IC50, by convention in mol/L) in test [2] is 6.27; in test [3], 4.77; in test [4] it was 5.39.

`CCOC(=O)Cn1sc(=O)n(-c2cccc(C(=O)OCC)c2)c1=O`: the inhibition was 84% in test [1]; 87% in test [5]; 18% in test [6]; 21% in test [7]; 89% in test [8]. Further, the pIC50 in test [2] was 6.33; in test [3], 5.66; in [4], 5.28. Further, the outcome in test [9] and in [10] was Active.

For `O=c1sn(-c2ccccc2)c(=O)n1CCCl`, the inhibition turned out to be 74% in test [1]; 35% in test [5]; 0% in test [6]; 17% in [7]; 84% in test [8]. The pIC50 was 6.26 in test [2] and 5.24 in [4]. In addition, the result in [9] was Active.

For the compound `CCn1sc(=O)n(Cc2ccccc2)c1=O`, the inhibition in test [1] was 65%; in test [5] it was 30%; in test [6], 15%; in test [7] it was 30%; in test [8], 88%. The pIC50 is 5.15 in test [2] and 4.86 in test [4].

Turning to `O=c1sn(CCc2ccccc2)c(=O)n1Cc1ccc(F)cc1`, the inhibition came to 80% in test [1]; 20% in [5]; 20% in [6]; 31% in [7]; 51% in [8]. Also, the negative-log IC50 (pIC50) in test [2] is 5.73; in [4], 4.41.

As to `CCOC(=O)Cn1sc(=O)n(-c2ccc(C(=O)OCC)cc2)c1=O`, the inhibition in [1] was 75%; in [5] it was 81%; in [6], 12%; in test [7], 36%; in test [8], 78%. The pIC50 in test [2] was 5.99; in test [3], 5.16; in [4], 4.32.
